Screens deposited in PubChem BioAssay by Columbia University Molecular Screening Center.
Insulin prom act: TRM-6 insulin promoter activation; TRM-6 cells, insulin promoter eGFP reporter, imaging; plate-scaled: unstimulated 0, stimulated control 100; activation, % at 2 µM; 0.81% of 130,000 active;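 active = activation at 2 µM above a set limit, confirmed on inspection of the cell images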;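 note: share of cells whose green reporter signal exceeds an intensity cutoff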
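System: human fetal islet-derived TRM-6 cells with tamoxifen-inducible insulin promoter–eGFP reporter; input: seeding density of 1,000 cells per well; buffer or medium: Low-glucose (5.5 mM) medium with tamoxifen; incubation: compound exposure 48 h, 37 °C; measured by: high-content imaging of fixed cells with Hoechst nuclear stain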
Of the large screens only hits and unclear results are named; the others gave an inactive call; [ ] = remark or other dose. The sample as a whole holds a higher share of hits than the screen did.

CCC(C)(C(=O)NC1CCCC1)N(Cc1cccs1)C(=O)Cc1cccs1 (centres undefined)	Insulin prom act 83
COc1cc(C2NC(=O)NC(C)=C2C(=O)OC2CCCC(C)C2)ccc1O (centres undefined)	none
COc1ccc(OCC(=O)NCCc2c[nH]c3ccccc23)cc1	none
Cc1cccc(OCCOc2ccc(/C=N/NC(=O)Cc3nnc(N)s3)cc2)c1	none
COc1ccc(/C=C/CN2CCCC(CCC(=O)NCc3ccc(F)c(F)c3)C2)cc1 (centres undefined)	none
COc1ccc(/C=C2/C(=O)N=C3SCCN32)cc1	none
O=C(Nc1ccc2c(c1)C(=O)NC2=O)c1ccc(S(=O)(=O)N2CCCC2)cc1	none
CN(CC(=O)Nc1cccc([N+](=O)[O-])c1)S(=O)(=O)c1ccccc1	none
Cc1cc(NC(=O)COC(=O)c2oc3c(ccc4ccccc43)c2C)no1	Insulin prom act 415
CNC(=O)CN(c1cc(OCCOC)c(Cl)cc1Cl)S(=O)(=O)c1ccc(OC)cc1	none
COc1ccc(NS(=O)(=O)c2ccc(OCC(=O)N3CCOCC3)cc2)cc1	none
CCNC(=O)NC(=O)C(C)OC(=O)C1CCN(S(=O)(=O)c2ccc(C)c(C)c2)CC1 (centres undefined)	none
Cc1ccc(-n2cc(-c3ccccc3)c3c(NN4CCOCC4)ncnc32)cc1	none
CC(C)CNc1cc(Cl)c(S(=O)(=O)NCC(C)C)cc1C(=O)O	none
CCN=C1SC(CC(=O)NCCc2ccc(OC)c(OC)c2)C(=O)N1CC (centres undefined)	none
CS(=O)(=O)N(CC(=O)NC1CCCC1)Cc1ccc(Cl)cc1	none
Cc1ccccc1CN1C(=O)CSc2ccc(C(=O)N3CCOCC3)cc21	none
COc1cc2c3nnc(-c4ccc(F)cc4)c-3cn(Cc3cccc(F)c3)c2cc1OC	Insulin prom act 809
Cc1ccc(CNC(=O)Cn2cccc2C(=O)c2ccccc2)cc1	none
O=C1CCCC(=O)N1c1ccc(O)cc1	Insulin prom act 267
COc1cccc(C2=NOC(C(=O)Nc3cccc(C(C)=O)c3)C2)c1OC (centres undefined)	none
CNC(=S)Nc1cc(OC)ccc1OC	none
NS(=O)(=O)c1cccn1-c1ncc(C(F)(F)F)cc1Cl	none
Cc1cc(C)nc(N/N=C/c2ccccc2)n1	none
CCOC(=O)c1sc(NC(=O)CCCn2nc([N+](=O)[O-])cc2C)c(C(=O)OCC)c1C	none
O=C(CSc1nnc(-c2ccco2)n1-c1ccccc1)N1CCOCC1	none
O=[N+]([O-])c1ccc(N/N=C/c2c[nH]c3ccccc23)cc1	Insulin prom act 222.6
O=C(N/N=C/c1cccnc1)c1ccccc1[N+](=O)[O-]	none
Cc1nn(CC(O)Cn2cnc3c2c(=O)n(C)c(=O)n3C)c(C)c1Br (centres undefined)	none
Cc1noc(C)c1CSc1ccc2ccccc2n1	Insulin prom act 104.9
Cc1ccc(C)n1NC(=O)c1cccc(Cl)c1	none
COc1ccccc1NC(=S)N1CCn2cccc2C1c1cccnc1 (centres undefined)	none
O=C(NC1CCS(=O)(=O)C1)c1cccnc1 (centres undefined)	none
COc1ccccc1/C=N/NC(=O)c1ccc(Br)cc1	none
COC(=O)c1ccccc1NC(=O)c1ccc(-c2cccc(Cl)c2)o1	none
O=C(Nc1ccccc1)Nc1ccccc1C(=O)NCc1ccccc1	Insulin prom act 77
COc1ccc(C(=O)NC(=S)Nc2ccccc2N2CCOCC2)cc1Br	none
O=C(Nc1nc2ccccc2s1)C1=NN(c2ccccc2)C(=O)CC1	none
COc1cc(OC)cc(-c2nnc(SCC(=O)N3CCOCC3)o2)c1	none
N#C/C(=C\C1CC2C=CC1C2)c1nc2ccccc2[nH]1 (centres undefined)	none
Cc1ccccc1CC1(CO)CCCN(C(=O)c2ccc3ncccc3c2)C1 (centres undefined)	Insulin prom act 227.8
O=C(c1cc2ccccc2oc1=O)N(Cc1ccco1)CC1CCCO1 (centres undefined)	none
O=S(=O)(c1cccc(S(=O)(=O)N2CCC(N3CCCCC3)CC2)c1)N1CCOCC1	Insulin prom act 631
CCc1ccc(C(=O)COC(=O)CCc2nc3ccccc3c(=O)[nH]2)cc1	none
O=C(c1ccc([N+](=O)[O-])c(CS(=O)(=O)c2ccc(Cl)cc2)c1)N1CCCCC1	none
Cc1noc(C)c1S(=O)(=O)N1CCCC(C(=O)NC2CCCCC2)C1 (centres undefined)	none
CCC1CCCCN1C(=S)Nc1ccc(OC(F)F)cc1 (centres undefined)	none
CCCCOP(=O)(OCCCC)C1(NS(=O)(=O)c2ccccc2)C=CC(=O)c2ccccc21 (centres undefined)	none
COCCN1C(=O)/C(=C/c2ccc(N3CCCC3)cc2C)SC1=S	Insulin prom act 455.6[fluoresces]
O=C(c1ccc(-c2ccc([N+](=O)[O-])cc2)o1)N1CCCCC1	none
Cc1ccc(S(=O)(=O)N2CCC(C(=O)NCc3ccccc3Cl)CC2)cc1	Insulin prom act 91
Cc1ccc(C(=O)NCc2ccco2)cc1S(=O)(=O)N1CCOCC1	none
Clc1cccc(/C=N/Nc2nnc(Cl)c3ccccc23)c1	none
COc1ccc([N+](=O)[O-])cc1NC(=O)CC(c1ccccc1)c1ccccc1	none
COc1ccc(Br)cc1C(=O)Nc1ccc(N2CCN(S(C)(=O)=O)CC2)cc1	none
O=C(CN1CCN(c2cccc(Cl)c2)CC1)N1CCCC1	none
N#C/C(C(=O)N1CCOCC1)=C1/SC(Cc2ccccc2Cl)C(=O)N1c1ccccc1 (centres undefined)	none
CCN(C(=O)CN1CCOCC1)C1(C)C(=O)c2ccccc2C1=O	none
c1coc(CN(Cc2ccco2)c2ncnc3c2oc2ccccc23)c1	none
COc1ccccc1N(CC(=O)Nc1cc(C)on1)S(=O)(=O)c1ccc(Cl)cc1	none
CCN(CC)C(=O)CCCC(=O)N(CC)CC	none
COn1c(SCc2ccc(Cl)cc2)nc2ccccc2c1=O	Insulin prom act 77
O=C(CO/N=C/c1ccc2c(c1)OCO2)Nc1cccc(Br)c1	none
COc1ccc(CCN2C(=O)C(O)=C(C(=O)c3ccco3)C2c2cccs2)cc1OC (centres undefined)	none
O=C(NCc1cccnc1)C1c2ccccc2C(=O)N1C1CCCCCCC1 (centres undefined)	Insulin prom act 156
Cc1ccc(S(=O)(=O)Nc2ccc(N3CCOCC3)cc2)cc1	Insulin prom act 81
OCC1(Cc2ccccc2)CCCN(Cc2cnn(-c3ccccc3)c2)C1 (centres undefined)	none
O=S(=O)(/N=C(/Nc1ccc(F)c(F)c1F)c1ccccc1)c1ccccc1	none
COc1ccc(C(=O)Nn2c(SCC(=O)c3ccc(Cl)cc3)nc3ccccc3c2=O)cc1	none
O=C(NCCN1CCCCCC1)c1ccc(N2CCCC2=O)cc1	none
O=C1N2CCSC2=NC1(Nc1nccs1)C(F)(F)F (centres undefined)	none
CC(C(=O)O/N=C(\N)c1cccnc1)c1ccc([N+](=O)[O-])cc1 (centres undefined)	none
CC1CCCCC1NC(=S)NC(=O)c1ccccc1Br (centres undefined)	none
O=[N+]([O-])c1c(C(Cl)Cl)nn(-c2ccccc2)c1N1CCCC1	none
COCCCn1cc(C(=O)c2cc(OC)ccc2OCC(=O)N2CCCCC2C)cc(C#N)c1=O (centres undefined)	none
CCS(=O)(=O)c1ccc2oc(SCC(=O)NC3CCCC(C)C3C)nc2c1 (centres undefined)	Insulin prom act 93
COc1ccc(N(CC(=O)NN=C2CCCCCCC2)S(=O)(=O)c2ccccc2)cc1	none
COc1ccc(C2=NCCn3cccc32)c(OC)c1	none
O=C(Nc1ccc(Cl)cn1)c1ccc(COCC(F)(F)C(F)F)o1	none
CC(=O)c1ccc(N2CCN(C(=O)CCCn3c(=S)[nH]c4cc5c(cc4c3=O)OCO5)CC2)cc1	Insulin prom act 136.4
Cc1oc(-c2ccc(Cl)cc2)nc1CN1CCC(C(=O)NCc2cccs2)CC1	none
Nn1c(SCc2nc3ccccn3c2Br)nnc1-c1cccnc1	none
Cn1c(=O)[nH]c(=O)c2c1nc(CN1CCN(c3ccc(F)cc3)CC1)n2CCc1ccccc1	none
